Data taken from ChEMBL document CHEMBL2046273, “3-Hydroxy-1H-quinazoline-2,4-dione derivatives as new antagonists at ionotropic glutamate receptors: molecular modeling and pharmacological studies” (Eur J Med Chem, 2012).
Activity calls are given as the source filed them. The calls are words filed in the database; no cut-off is given here.

Experiments:
[1] = species: Rattus norvegicus; assay: Displacement of [3H]kainate from kainate receptor in rat cortical membrane at 100 uM; format: cell membranes
In short: (§1)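 Rat cortical membranes, test compound at 100 µM single concentration. Diluted in buffer from a 1 mM stock in 50% DMSO. Result given as percent inhibition of specific radioligand binding. Determinations were done in triplicate, 3–4 separate experiments.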

[2] = target: Glutamate NMDA receptor (Rattus norvegicus) (UniProt P35439+Q00959+Q00960+Q00961+Q62645+Q8VHN2+Q9R1M7); assay: Displacement of [3H]glycine from NMDA receptor in rat cortical synaptical membrane at 100 uM; format: cell membranes; in short: as §1
[3] = Displacement of [3H]AMPA from AMPA receptor in rat cortical synaptical membrane; format: cell membranes
[4] = species: Rattus norvegicus; assay: Displacement of [3H]AMPA from AMPA receptor in rat cortical synaptical membrane at 100 uM; format: cell membranes; in short: as §1
[5] = Displacement of [3H]kainate from high affinity kainate receptor in rat cortical membrane; format: cell membranes
[6] = (§2) Neuroprotective activity in organotypic Wistar rat hippocampal CA1 region slices assessed as protection from oxygen-deprivation-induced neuronal damage at 1 uM dosed during 30 mins insult and subsequent 24 hrs recovery period by propidium iodide staining-based fluorescence analysis (reference value: 57 +/- 8%); format: functional
[7] = tested on: Mus musculus; assay: Anticonvulsant activity in Swiss albino mouse assessed as protection from PTZ-induced seizures at 30 mg/kg, po administered 30 mins before PTZ challenge measured after 30 mins; format: functional
In short: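 Male Swiss albino mice (23–30 g), housed 15 per cage, 23 ± 1 °C, 12 h light/dark. Test drug dispersed in 1% sodium carboxymethylcellulose and given orally in 10 ml/kg. PTZ given 90 mg/kg s.c. 30 min later. Clonic generalized convulsions scored over 30 min, expressed as % protection.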

[8] = target: Glutamate NMDA receptor; assay: Displacement of [3H]glycine from NMDA receptor in rat cortical synaptical membrane; format: cell membranes
[9] = Antagonist activity at AMPA receptor in mouse cortical wedge assessed as inhibition of S-AMPA-induced membrane depolarization by electrophysiological assay; format: functional
[10] = Antagonist activity at NMDA receptor in mouse cortical wedge assessed as inhibition of NMDA-induced membrane depolarization by electrophysiological assay; format: functional
[11] = as §2, with “at 30” for “at 1”; format: functional
[12] = species: Mus musculus; assay: Antagonist activity at NMDA receptor in mouse cortical wedge assessed as inhibition of NMDA-induced membrane depolarization at 10 uM by electrophysiological assay; format: functional
In short: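 Mouse cortical wedge preparation; antagonism measured as inhibition of depolarization evoked by NMDA, with test compound at 10 µM.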

[13] = tested on: Hippocampus; assay: Neuroprotective activity in Wistar rat acute hippocampal CA1 region assessed as protection from oxygen glucose deprivation-induced anoxia depolarization at 1 uM administered 15 mins before and during 7 mins oxygen-deprivation challenge; format: functional, tissue-based
In short: (§3)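 Acute rat hippocampal slices superfused with aCSF, compound in DMSO (final under 0.001%). Applied 15 min before and during 7-min OGD. Anoxic depolarization recorded in CA1 as negative DC voltage shift, with loss of fepsp followed on reperfusion with oxygenated glucose-containing aCSF. n = 3 (1 µM) or 6 (5 µM).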

[14] = Antagonist activity at kainate receptor in Wistar rat acute hippocampal CA1 region slices assessed as reduction of kainate-induced field excitatory postsynaptic potential suppression at 1 uM by electrophysiological analysis relative to untreated pre-drug level (reference value: 52.1 +/- 15.3%); format: functional, Hippocampus; set-up: scale not given: the % may be the effect or the level left
[15] = Antagonist activity at kainate receptor in Wistar rat acute hippocampal CA1 region slices assessed as reduction in field excitatory postsynaptic potential amplitude at basal conditions at 1 uM by electrophysiological analysis; format: functional; details: Hippocampus
[16] = Antagonist activity at kainate receptor in Wistar rat acute hippocampal CA1 region slices assessed as reduction in field excitatory postsynaptic potential amplitude at basal conditions at 5 uM by electrophysiological analysis; format: functional; details: Hippocampus
[17] = tested on: Hippocampus; assay: Neuroprotective activity in Wistar rat hippocampal CA1 region assessed as change in field excitatory postsynaptic potential at basal conditions at 1 to 5 uM by electrophysiological analysis; format: functional, tissue-based
[18] = tested on: Hippocampus; assay: Neuroprotective activity in Wistar rat acute hippocampal CA1 region slices assessed as protection from oxygen glucose deprivation-induced anoxic depolarization at 5 uM administered 15 mins before and during 7 mins oxygen glucose deprivation challenge; format: functional; in short: as §3

| Imax [2] | Ki [3] | IC50 [5] | Ki [8] | IC50 [9] | Compound | also measured |
| --- | --- | --- | --- | --- | --- | --- |
| 21% | 20 µM | – | – | – | COn1c(=O)[nH]c2cc(C(F)(F)F)c(-n3cnnc3)cc2c1=O | Imax [1]: 0% |
| 10% | – | 25 µM | – | – | O=C(O)c1ccccc1C(=O)Nc1cc2c(=O)n(O)c(=O)[nH]c2cc1C(F)(F)F | Imax [4]: 8% |
| – | – | – | 6.5 µM | – | O=c1[nH]c2cc(C(F)(F)F)c(-n3cnnc3)cc2c(=O)n1O | Activity [6]: 29%; Activity [7]: 65.5% |
| – | 6.1 µM | 32 µM | 6.1 µM | – | Nc1cc2c(=O)n(O)c(=O)[nH]c2cc1C(F)(F)F | – |
| – | 1.3 µM | 19.1 µM | 1.1 µM | – | O=c1[nH]c2cc(Cl)c([N+](=O)[O-])cc2c(=O)n1O | – |
| – | – | – | 0.08 µM | 52 µM | O=C(O)c1cc(O)c2c(Cl)cc(Cl)cc2n1 | Imax [4]: 5%; Imax [1]: 8%; IC50 [10]: 4.7 µM |
| – | 0.72 µM | 4.2 µM | 0.8 µM | 1.5 µM | O=Cc1ccn(-c2cc3c(=O)n(O)c(=O)[nH]c3cc2C(F)(F)F)c1 | IC50 [10]: 7 µM |
| 32% | 126 µM | – | – | – | O=c1[nH]c2cc(C(F)(F)F)c(-n3cccc3)cc2c(=O)n1O | Imax [1]: 10% |
| – | 0.46 µM | 17.3 µM | 5.1 µM | 2.9 µM | O=C(O)c1ccn(-c2cc3c(=O)n(O)c(=O)[nH]c3cc2C(F)(F)F)c1 | IC50 [10]: > 50 µM |
| 3% | 0.07 µM | 7 µM | – | 0.2 µM | NS(=O)(=O)c1cccc2c1c([N+](=O)[O-])cc1nc(O)c(O)nc12 [NBQX] | Activity [11]: 20%; inhibition [12]: inactive |
| – | 0.26 µM | 7 µM | 1.3 µM | – | O=c1[nH]c2cc(C(F)(F)F)c([N+](=O)[O-])cc2c(=O)n1O | – |
| – | 4.8 µM | 37.6 µM | 0.85 µM | – | O=c1[nH]c2cc(C(F)(F)F)ccc2c(=O)n1O | – |
| – | – | – | – | – | O=C(O)c1ccccc1C(=O)Nc1cc2c(=O)n(O)c(=O)[nH]c2cc1Cl | Activity [13]: inactive; Activity [14]: 85.8%; inhibition at 1 µM [15]: 19.2%; inhibition at 5 µM [16]: 39.6%; Activity [17]: Active; Activity [18]: 92.2% |
